12 compounds from ChEMBL document CHEMBL1142071, “Coproduction of novel 16S rRNA methylase RmtD and metallo-beta-lactamase SPM-1 in a panresistant Pseudomonas aeruginosa isolate from Brazil” (2007) can be followed below.

Converted amounts (≈) assume the structure as drawn. Bounds are passed on as bounds.

Format in all cases: functional
In experiment [1] the test system is Pseudomonas aeruginosa. Put plainly: Antimicrobial activity against Pseudomonas aeruginosa PA0905. In short, it runs like this:
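The clinical urine isolate was collected in 2005 in Sorocaba, Brazil. Aminoglycoside MICs were determined by CLSI agar dilution, with E. coli ATCC 25922 as the control strain. β-Lactam, ciprofloxacin and colistin MICs were determined by Etest.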

Experiment [2] deals with Escherichia coli. Nature of the experiment: Antimicrobial activity against Escherichia coli XL1-Blue pPA95S29. In outline:
(§1)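 Aminoglycoside MICs were determined by CLSI agar dilution, with E. coli ATCC 25922 as the control strain. The host was E. coli XL1-Blue carrying pBluescript II SK(+), either as vector alone or as a ligated Sau3AI partial digest of the cloned resistance plasmid. Transformants were selected on LB agar with 50 μg/ml ampicillin plus 10 μg/ml amikacin.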

For experiment [3], the system named is Escherichia coli. Put plainly: Antimicrobial activity against Escherichia coli XL1-Blue [pBluescript 2 SK(+). In outline: as §1

Broadly, the MIC is the lowest concentration found to suppress growth. A lower MIC goes with a more susceptible organism. Turning to `NCC[C@H](O)C(=O)N[C@@H]1C[C@H](N)[C@@H](O[C@H]2O[C@H](CN)[C@@H](O)[C@H](O)[C@H]2O)[C@H](O)[C@H]1O[C@H]1O[C@H](CO)[C@@H](O)[C@H](N)[C@H]1O` [AMIKACIN], the minimum inhibitory concentration (MIC) is greater than 256 µg/mL in experiment [1], greater than 256 µg/mL in experiment [2] and 0.5 µg/mL (≈ 0.854 µM) in experiment [3].

As for `CN[C@@H]1[C@@H](O[C@H]2O[C@H](CO)[C@@H](N)[C@H](O)[C@H]2O)OC2C[C@@H](N)[C@@H](O[C@H]3[C@H](O)[C@@H](O)[C@H](N)C[C@@H]3N)OC2[C@@H]1O` (some centres undefined) [APRAMYCIN], the figures for the minimal inhibitory concentration (MIC) in experiment [1], in experiment [2] and in experiment [3] were 32 µg/mL (≈ 59.3 µM), 2 µg/mL (≈ 3.71 µM) and 2 µg/mL (≈ 3.71 µM), respectively.

For `NCC[C@H](O)C(=O)N[C@@H]1C[C@H](N)[C@@H](O[C@H]2O[C@H](CN)CC[C@H]2N)[C@H](O)[C@H]1O[C@H]1O[C@H](CO)[C@@H](O)[C@H](N)[C@H]1O` [ARBEKACIN], the MIC in experiment [1] is greater than 256 µg/mL; in experiment [2], greater than 256 µg/mL; in experiment [3] it was 0.25 µg/mL (≈ 0.452 µM).

Turning to `C[C@H]1[C@H](NC(=O)/C(=N\OC(C)(C)C(=O)O)c2csc(N)n2)C(=O)N1S(=O)(=O)O` [AZTREONAM], in experiment [1], 8 µg/mL (≈ 18.4 µM) was the least that counted as inhibitory (MIC).

With `CO/N=C(\C(=O)N[C@@H]1C(=O)N2C(C(=O)[O-])=C(C[N+]3(C)CCCC3)CS[C@H]12)c1csc(N)n1` [CEFEPIME], the MIC in experiment [1] was greater than 256 µg/mL.

As to `CC(C)(O/N=C(\C(=O)N[C@@H]1C(=O)N2C(C(=O)[O-])=C(C[n+]3ccccc3)CS[C@H]12)c1csc(N)n1)C(=O)O` [CEFTAZIDIME], in experiment [1], the MIC is greater than 256 µg/mL.

In experiment [1], `O=C(O)c1cn(C2CC2)c2cc(N3CCNCC3)c(F)cc2c1=O` [CIPROFLOXACIN] came in with an MIC greater than 32 µg/mL.

With `NC[C@@H]1O[C@H](O[C@H]2[C@@H](O)[C@H](O[C@@H]3[C@@H](O)[C@H](N)C[C@H](N)[C@H]3O[C@H]3O[C@H](CN)[C@@H](O)[C@H](O)[C@H]3N)O[C@@H]2CO)[C@H](N)[C@@H](O)[C@@H]1O` [FRAMYCETIN], the MIC in experiment [1] was 64 µg/mL (≈ 104 µM); in experiment [2], 0.12 µg/mL (≈ 0.195 µM); in experiment [3], 0.12 µg/mL (≈ 0.195 µM).

The compound `C[C@@H](O)[C@H]1C(=O)N2C(C(=O)O)=C(SCCNC=N)C[C@H]12` [IMIPENEM ANHYDROUS] registered an MIC in experiment [1] greater than 32 µg/mL.

In experiment [1], `C[C@@H](O)[C@H]1C(=O)N2C(C(=O)O)=C(S[C@@H]3CN[C@H](C(=O)N(C)C)C3)[C@H](C)[C@H]12` [MEROPENEM] registered an MIC greater than 32 µg/mL.

`CN[C@@H]1[C@H](O[C@H]2[C@H](O[C@H]3[C@H](O)[C@@H](O)[C@H](N=C(N)N)[C@@H](O)[C@@H]3N=C(N)N)O[C@@H](C)[C@]2(O)C=O)O[C@@H](CO)[C@H](O)[C@H]1O` [STREPTOMYCIN]: the MIC was 128 µg/mL (≈ 220 µM) in experiment [1], 1 µg/mL (≈ 1.72 µM) in experiment [2] and 0.5 µg/mL (≈ 0.86 µM) in experiment [3].

As to `NC[C@H]1O[C@H](O[C@H]2[C@H](O)[C@@H](O[C@H]3O[C@H](CO)[C@@H](O)[C@H](N)[C@H]3O)[C@H](N)C[C@@H]2N)[C@H](N)C[C@@H]1O` [TOBRAMYCIN], the values for the MIC in experiment [1], in experiment [2] and in experiment [3] were 256 µg/mL (≈ 548 µM), 64 µg/mL (≈ 137 µM) and 0.06 µg/mL (≈ 0.128 µM), respectively.
